Experimental data reported in ChEMBL document CHEMBL5303300, “EUbOPEN Chemogenomics Library - Multiplex” (2023).
Several values for one entry are separate records, joined by “and”; a condition that tells them apart may be missing. Equal entries are not always repeated.

Assays:
U2OS = assay: Multiplex assay against U2OS; format: toxicity, cell-based; conditions: human, number of replicates 2
Outline: (§1)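 On a CQ1 microscope at 37°C and 5% CO2, live cells were imaged after compound addition. They had been stained at seeding with Hoechst33342, BioTracker Green Microtubule Cytoskeleton Dye, MitoTracker Red and Annexin V Alexa Fluor 680. CellPathfinder machine-learning gating assigned cells to Hoechst high-intensity objects or normal cells, normal cells to healthy, pyknosed or fragmented nuclei, and pyknosed cells to mitotic or apoptotic. Tubulin, mitochondrial-mass and membrane-permeability phenotypes are per cents of healthy-nucleus cells.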

Fibroblast = assay: Multiplex assay against human fibroblast; format: toxicity, cell-based; conditions: number of replicates 2; outline: as §1
[1] = 12 h, 1 µM, compound concentration 1 uM
[2] = 12 h, 10 µM, compound concentration 10 uM
[3] = 24 h, 1 µM, compound concentration 1 uM
[4] = 24 h, 10 µM, compound concentration 10 uM
[5] = 48 h, 1 µM, compound concentration 1 uM
[6] = 48 h, 10 µM, compound concentration 10 uM

SMILES: CN1CCc2cc(Cl)c(O)cc2[C@@H](c2ccccc2)C1.Cl
- Population Apoptotic (%) (U2OS; [1]): 100% and 36%
- Population Healthy Nuclei (%) (U2OS; [1]): 58% and 86%
- Population Hoechst High Intensity Objects (%) (U2OS; [1]): 0%
- Population Membrane Permeable-Phenotype (%) (U2OS; [1]): 0%
- Population Mitochondria Different-Phenotype (%) (U2OS; [1]): 0%
- Population Normal (%) (U2OS; [1]): 100%
- Population Pyknosed Nuclei (%) (U2OS; [1]): 12% and 7%
- Population Tubulin-Different-Phenotype (%) (U2OS; [1]): 78% and 88%
- Population Apoptotic (%) (U2OS; [2]): 50% and 29%
- Population Fragmented Nuclei (%) (U2OS; [2]): 3% and 4%
- Population Healthy Nuclei (%) (U2OS; [2]): 75% and 85%
- Population Hoechst High Intensity Objects (%) (U2OS; [2]): 0%
- Population Membrane Permeable-Phenotype (%) (U2OS; [2]): 0% and 2%
- Population Mitochondria Different-Phenotype (%) (U2OS; [2]): 0%
- Population Mitotic Cells (%) (U2OS; [2]): 50% and 70%
- Population Normal (%) (U2OS; [2]): 100% and 99%
- Population Pyknosed Nuclei (%) (U2OS; [2]): 21% and 9%
- Population Tubulin-Different-Phenotype (%) (U2OS; [2]): 55% and 80%
- Population Apoptotic (%) (U2OS; [3]): 28% and 33%
- Population Healthy Nuclei (%) (U2OS; [3]): 56% and 87%
- Population Hoechst High Intensity Objects (%) (U2OS; [3]): 0%
- Population Membrane Permeable-Phenotype (%) (U2OS; [3]): 0% and 1%
- Population Mitochondria Different-Phenotype (%) (U2OS; [3]): 0%
- Population Mitotic Cells (%) (U2OS; [3]): 71% and 66%
- Population Normal (%) (U2OS; [3]): 100%
- Population Pyknosed Nuclei (%) (U2OS; [3]): 15% and 7%
- Population Tubulin-Different-Phenotype (%) (U2OS; [3]): 88% and 92%
- Population Apoptotic (%) (U2OS; [4]): 50% and 58%
- Population Fragmented Nuclei (%) (U2OS; [4]): 5% and 3%
- Population Healthy Nuclei (%) (U2OS; [4]): 85% and 87%
- Population Hoechst High Intensity Objects (%) (U2OS; [4]): 0%
- Population Membrane Permeable-Phenotype (%) (U2OS; [4]): 1%
- Population Mitochondria Different-Phenotype (%) (U2OS; [4]): 0%
- Population Mitotic Cells (%) (U2OS; [4]): 50% and 41%
- Population Normal (%) (U2OS; [4]): 100% and 99%
- Population Pyknosed Nuclei (%) (U2OS; [4]): 10% and 8%
- Population Tubulin-Different-Phenotype (%) (U2OS; [4]): 75% and 81%
- Population Apoptotic (%) (U2OS; [5]): 54% and 50%
- Population Fragmented Nuclei (%) (U2OS; [5]): 8% and 3%
- Population Healthy Nuclei (%) (U2OS; [5]): 73% and 92%
- Population Hoechst High Intensity Objects (%) (U2OS; [5]): 1% and 0%
- Population Membrane Permeable-Phenotype (%) (U2OS; [5]): 2% and 1%
- Population Mitochondria Different-Phenotype (%) (U2OS; [5]): 2% and 0%
- Population Mitotic Cells (%) (U2OS; [5]): 45% and 50%
- Population Normal (%) (U2OS; [5]): 98% and 100%
- Population Tubulin-Different-Phenotype (%) (U2OS; [5]): 80% and 90%
- Population Apoptotic (%) (U2OS; [6]): 50% and 53%
- Population Fragmented Nuclei (%) (U2OS; [6]): 11% and 3%
- Population Healthy Nuclei (%) (U2OS; [6]): 79% and 88%
- Population Hoechst High Intensity Objects (%) (U2OS; [6]): 0%
- Population Membrane Permeable-Phenotype (%) (U2OS; [6]): 0% and 2%
- Population Mitochondria Different-Phenotype (%) (U2OS; [6]): 1% and 0%
- Population Mitotic Cells (%) (U2OS; [6]): 50% and 46%
- Population Normal (%) (U2OS; [6]): 100%
- Population Pyknosed Nuclei (%) (U2OS; [6]): 9% and 7%
- Population Tubulin-Different-Phenotype (%) (U2OS; [6]): 87%
- Population Apoptotic (%) (Fibroblast; [1]): 46% and 55%
- Population Fragmented Nuclei (%) (Fibroblast; [1]): 10% and 17%
- Population Healthy Nuclei (%) (Fibroblast; [1]): 63%
- Population Hoechst High Intensity Objects (%) (Fibroblast; [1]): 1% and 0%
- Population Membrane Permeable-Phenotype (%) (Fibroblast; [1]): 10% and 6%
- Population Mitochondria Different-Phenotype (%) (Fibroblast; [1]): 1% and 4%
- Population Mitotic Cells (%) (Fibroblast; [1]): 53% and 44%
- Population Normal (%) (Fibroblast; [1]): 98% and 99%
- Population Pyknosed Nuclei (%) (Fibroblast; [1]): 26% and 18%
- Population Tubulin-Different-Phenotype (%) (Fibroblast; [1]): 15% and 14%
- Total Cell Count (Fibroblast; [1]): 175 and 235
- Population Apoptotic (%) (Fibroblast; [2]): 43% and 53%
- Population Fragmented Nuclei (%) (Fibroblast; [2]): 11% and 17%
- Population Healthy Nuclei (%) (Fibroblast; [2]): 71% and 78%
- Population Hoechst High Intensity Objects (%) (Fibroblast; [2]): 0%
- Population Membrane Permeable-Phenotype (%) (Fibroblast; [2]): 4% and 3%
- Population Mitochondria Different-Phenotype (%) (Fibroblast; [2]): 3% and 4%
- Population Mitotic Cells (%) (Fibroblast; [2]): 56% and 46%
- Population Normal (%) (Fibroblast; [2]): 100%
- Population Tubulin-Different-Phenotype (%) (Fibroblast; [2]): 21% and 12%
- Total Cell Count (Fibroblast; [2]): 244 and 283
- Population Apoptotic (%) (Fibroblast; [3]): 52% and 62%
- Population Fragmented Nuclei (%) (Fibroblast; [3]): 6% and 18%
- Population Healthy Nuclei (%) (Fibroblast; [3]): 69% and 67%
- Population Hoechst High Intensity Objects (%) (Fibroblast; [3]): 1% and 0%
- Population Membrane Permeable-Phenotype (%) (Fibroblast; [3]): 12% and 7%
- Population Mitochondria Different-Phenotype (%) (Fibroblast; [3]): 0% and 1%
- Population Mitotic Cells (%) (Fibroblast; [3]): 47% and 37%
- Population Normal (%) (Fibroblast; [3]): 98% and 100%
- Population Pyknosed Nuclei (%) (Fibroblast; [3]): 23% and 14%
- Population Tubulin-Different-Phenotype (%) (Fibroblast; [3]): 20% and 11%
- Total Cell Count (Fibroblast; [3]): 161 and 242
- Population Apoptotic (%) (Fibroblast; [4]): 65% and 83%
- Population Fragmented Nuclei (%) (Fibroblast; [4]): 16% and 21%
- Population Healthy Nuclei (%) (Fibroblast; [4]): 76%
- Population Hoechst High Intensity Objects (%) (Fibroblast; [4]): 0%
- Population Membrane Permeable-Phenotype (%) (Fibroblast; [4]): 3% and 2%
